Test results reported in ChEMBL document CHEMBL4152390, “Discovery of the First-in-Class Dual Histone Deacetylase-Proteasome Inhibitor” (J Med Chem, 2018).
Activity calls are given as the source filed them. The calls are words filed in the database; no cut-off is given here.

Tests used:
KCL-22 [1] = assay: Cytotoxicity against human KCL22 cells after 72 hrs by CellTiter-Glo luminescent cell viability assay; format: functional, cell-based; settings: KCL-22, 72 h
How it was run: (§1)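 Inhibitors dispensed in increasing concentrations (50 nM–25 μM) and cells exposed 72 h. Viability read by ATP-dependent luminescence (CellTiter-Glo). Raw data normalized to controls. IC50 obtained by sigmoid dose–response fit with non-linear regression.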

[2] = target: T1, Protein deacetylase HDAC6 (Homo sapiens) (UniProt Q9UBN7); assay: Inhibition of HDAC6 in imatinib-resistant human SUP-B15 cells assessed as increase in acetyl-alpha tubulin expression at 0.1 to 10 uM after 24 hrs by immunoblot assay; format: cell-based
T1 sequence (whole entry): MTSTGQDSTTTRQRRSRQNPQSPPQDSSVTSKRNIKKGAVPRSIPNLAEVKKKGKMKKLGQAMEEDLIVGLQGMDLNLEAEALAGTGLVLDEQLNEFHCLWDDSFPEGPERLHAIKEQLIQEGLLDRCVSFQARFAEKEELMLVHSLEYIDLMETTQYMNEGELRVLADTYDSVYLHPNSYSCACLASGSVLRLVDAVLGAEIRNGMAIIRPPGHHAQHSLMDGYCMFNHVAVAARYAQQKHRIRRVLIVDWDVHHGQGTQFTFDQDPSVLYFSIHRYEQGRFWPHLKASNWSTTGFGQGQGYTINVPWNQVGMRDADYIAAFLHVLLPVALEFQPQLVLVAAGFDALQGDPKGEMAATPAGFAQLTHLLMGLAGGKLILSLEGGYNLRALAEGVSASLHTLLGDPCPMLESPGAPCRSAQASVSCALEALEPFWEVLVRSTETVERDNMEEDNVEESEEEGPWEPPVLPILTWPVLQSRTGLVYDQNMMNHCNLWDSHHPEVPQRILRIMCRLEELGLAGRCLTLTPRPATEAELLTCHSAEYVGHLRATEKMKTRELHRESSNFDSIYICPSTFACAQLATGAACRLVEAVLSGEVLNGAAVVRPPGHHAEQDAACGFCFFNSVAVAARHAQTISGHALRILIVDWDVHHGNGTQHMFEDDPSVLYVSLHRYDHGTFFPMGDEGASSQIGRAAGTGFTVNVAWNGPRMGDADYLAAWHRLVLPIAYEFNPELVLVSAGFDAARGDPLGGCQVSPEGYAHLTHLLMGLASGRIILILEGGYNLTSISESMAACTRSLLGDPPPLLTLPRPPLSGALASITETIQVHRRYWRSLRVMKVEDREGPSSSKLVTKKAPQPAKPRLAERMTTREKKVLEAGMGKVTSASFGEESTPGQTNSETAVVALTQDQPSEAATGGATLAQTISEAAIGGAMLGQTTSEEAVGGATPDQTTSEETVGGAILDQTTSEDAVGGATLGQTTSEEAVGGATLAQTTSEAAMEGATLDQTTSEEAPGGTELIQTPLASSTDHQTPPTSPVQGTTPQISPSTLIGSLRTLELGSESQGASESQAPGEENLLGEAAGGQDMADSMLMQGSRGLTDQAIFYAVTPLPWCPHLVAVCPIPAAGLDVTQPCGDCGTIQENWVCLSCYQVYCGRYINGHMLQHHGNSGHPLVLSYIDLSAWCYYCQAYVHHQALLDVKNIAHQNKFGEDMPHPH
How it was run: (§2)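 Cells exposed for 24 h at indicated concentrations; lysates immunoblotted for acetyl-α-tubulin, acetyl-histone H3, PARP, with GAPDH as loading control.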

[3] = target: Proteasome Macropain subunit (Homo sapiens) (UniProt P49721); assay: Inhibition of trypsin-like activity of 20S proteasome in human HL60 cells at 4 nM to 25 uM using Z-LRR-aminoluciferin as substrate after 2 hrs by proteasome-Glo assay; format: cell-based
Proteasome Macropain subunit (Homo sapiens), sequence (P49721 whole entry): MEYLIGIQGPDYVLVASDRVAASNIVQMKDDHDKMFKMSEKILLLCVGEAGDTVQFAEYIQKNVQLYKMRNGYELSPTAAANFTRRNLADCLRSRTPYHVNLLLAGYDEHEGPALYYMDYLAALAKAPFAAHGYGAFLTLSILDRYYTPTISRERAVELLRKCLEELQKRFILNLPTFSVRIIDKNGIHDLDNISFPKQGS

[4] = target: T1, Protein deacetylase HDAC6 (Homo sapiens); assay: Inhibition of HDAC6 in human HL60 cells assessed as increase in acetyl-histone H3 expression at 0.1 to 10 uM after 24 hrs by immunoblot assay; format: cell-based; how it was run: as §2
[5] = target: T1, Protein deacetylase HDAC6 (Homo sapiens); assay: Inhibition of HDAC6 in human HL60 cells assessed as increase in acetyl-alpha tubulin expression at 0.1 to 10 uM after 24 hrs by immunoblot assay; format: cell-based; how it was run: as §2
[6] = target: T1, Protein deacetylase HDAC6 (Homo sapiens); assay: Inhibition of HDAC6 in human SEM cells assessed as increase in acetyl-histone H3 expression at 0.1 to 10 uM after 24 hrs by immunoblot assay; format: cell-based; how it was run: as §2
Homo sapiens = organism: Homo sapiens; assay: Inhibition of HDAC6/chymotrypsin-like activity of 20S proteasome in human HL60 cells assessed as increase in cleaved PARP expression at 0.1 to 10 uM after 24 hrs by immunoblot assay; format: cell-based; how it was run: as §2
[7] = target: Histone deacetylase 3/Nuclear receptor corepressor 2 (HDAC3/NCoR2) (Homo sapiens, UniProt O15379); format: ADME, cell-based
Histone deacetylase 3/Nuclear receptor corepressor 2 (HDAC3/NCoR2), sequence (O15379 whole entry): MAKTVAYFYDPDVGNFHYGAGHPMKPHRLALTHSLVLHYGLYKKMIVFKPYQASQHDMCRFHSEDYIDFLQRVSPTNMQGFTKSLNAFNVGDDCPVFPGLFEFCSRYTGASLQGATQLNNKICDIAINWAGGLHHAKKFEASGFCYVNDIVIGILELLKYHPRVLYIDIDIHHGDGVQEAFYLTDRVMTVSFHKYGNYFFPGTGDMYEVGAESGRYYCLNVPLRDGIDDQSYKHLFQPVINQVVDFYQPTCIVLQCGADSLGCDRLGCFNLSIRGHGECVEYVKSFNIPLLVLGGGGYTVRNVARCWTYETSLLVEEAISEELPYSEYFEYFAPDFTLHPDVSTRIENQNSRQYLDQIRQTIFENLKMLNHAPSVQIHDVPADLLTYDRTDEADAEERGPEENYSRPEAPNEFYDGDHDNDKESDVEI
Histone deacetylase 3/Nuclear receptor corepressor 2 (HDAC3/NCoR2), sequence (Q9Y618 whole entry, further chain): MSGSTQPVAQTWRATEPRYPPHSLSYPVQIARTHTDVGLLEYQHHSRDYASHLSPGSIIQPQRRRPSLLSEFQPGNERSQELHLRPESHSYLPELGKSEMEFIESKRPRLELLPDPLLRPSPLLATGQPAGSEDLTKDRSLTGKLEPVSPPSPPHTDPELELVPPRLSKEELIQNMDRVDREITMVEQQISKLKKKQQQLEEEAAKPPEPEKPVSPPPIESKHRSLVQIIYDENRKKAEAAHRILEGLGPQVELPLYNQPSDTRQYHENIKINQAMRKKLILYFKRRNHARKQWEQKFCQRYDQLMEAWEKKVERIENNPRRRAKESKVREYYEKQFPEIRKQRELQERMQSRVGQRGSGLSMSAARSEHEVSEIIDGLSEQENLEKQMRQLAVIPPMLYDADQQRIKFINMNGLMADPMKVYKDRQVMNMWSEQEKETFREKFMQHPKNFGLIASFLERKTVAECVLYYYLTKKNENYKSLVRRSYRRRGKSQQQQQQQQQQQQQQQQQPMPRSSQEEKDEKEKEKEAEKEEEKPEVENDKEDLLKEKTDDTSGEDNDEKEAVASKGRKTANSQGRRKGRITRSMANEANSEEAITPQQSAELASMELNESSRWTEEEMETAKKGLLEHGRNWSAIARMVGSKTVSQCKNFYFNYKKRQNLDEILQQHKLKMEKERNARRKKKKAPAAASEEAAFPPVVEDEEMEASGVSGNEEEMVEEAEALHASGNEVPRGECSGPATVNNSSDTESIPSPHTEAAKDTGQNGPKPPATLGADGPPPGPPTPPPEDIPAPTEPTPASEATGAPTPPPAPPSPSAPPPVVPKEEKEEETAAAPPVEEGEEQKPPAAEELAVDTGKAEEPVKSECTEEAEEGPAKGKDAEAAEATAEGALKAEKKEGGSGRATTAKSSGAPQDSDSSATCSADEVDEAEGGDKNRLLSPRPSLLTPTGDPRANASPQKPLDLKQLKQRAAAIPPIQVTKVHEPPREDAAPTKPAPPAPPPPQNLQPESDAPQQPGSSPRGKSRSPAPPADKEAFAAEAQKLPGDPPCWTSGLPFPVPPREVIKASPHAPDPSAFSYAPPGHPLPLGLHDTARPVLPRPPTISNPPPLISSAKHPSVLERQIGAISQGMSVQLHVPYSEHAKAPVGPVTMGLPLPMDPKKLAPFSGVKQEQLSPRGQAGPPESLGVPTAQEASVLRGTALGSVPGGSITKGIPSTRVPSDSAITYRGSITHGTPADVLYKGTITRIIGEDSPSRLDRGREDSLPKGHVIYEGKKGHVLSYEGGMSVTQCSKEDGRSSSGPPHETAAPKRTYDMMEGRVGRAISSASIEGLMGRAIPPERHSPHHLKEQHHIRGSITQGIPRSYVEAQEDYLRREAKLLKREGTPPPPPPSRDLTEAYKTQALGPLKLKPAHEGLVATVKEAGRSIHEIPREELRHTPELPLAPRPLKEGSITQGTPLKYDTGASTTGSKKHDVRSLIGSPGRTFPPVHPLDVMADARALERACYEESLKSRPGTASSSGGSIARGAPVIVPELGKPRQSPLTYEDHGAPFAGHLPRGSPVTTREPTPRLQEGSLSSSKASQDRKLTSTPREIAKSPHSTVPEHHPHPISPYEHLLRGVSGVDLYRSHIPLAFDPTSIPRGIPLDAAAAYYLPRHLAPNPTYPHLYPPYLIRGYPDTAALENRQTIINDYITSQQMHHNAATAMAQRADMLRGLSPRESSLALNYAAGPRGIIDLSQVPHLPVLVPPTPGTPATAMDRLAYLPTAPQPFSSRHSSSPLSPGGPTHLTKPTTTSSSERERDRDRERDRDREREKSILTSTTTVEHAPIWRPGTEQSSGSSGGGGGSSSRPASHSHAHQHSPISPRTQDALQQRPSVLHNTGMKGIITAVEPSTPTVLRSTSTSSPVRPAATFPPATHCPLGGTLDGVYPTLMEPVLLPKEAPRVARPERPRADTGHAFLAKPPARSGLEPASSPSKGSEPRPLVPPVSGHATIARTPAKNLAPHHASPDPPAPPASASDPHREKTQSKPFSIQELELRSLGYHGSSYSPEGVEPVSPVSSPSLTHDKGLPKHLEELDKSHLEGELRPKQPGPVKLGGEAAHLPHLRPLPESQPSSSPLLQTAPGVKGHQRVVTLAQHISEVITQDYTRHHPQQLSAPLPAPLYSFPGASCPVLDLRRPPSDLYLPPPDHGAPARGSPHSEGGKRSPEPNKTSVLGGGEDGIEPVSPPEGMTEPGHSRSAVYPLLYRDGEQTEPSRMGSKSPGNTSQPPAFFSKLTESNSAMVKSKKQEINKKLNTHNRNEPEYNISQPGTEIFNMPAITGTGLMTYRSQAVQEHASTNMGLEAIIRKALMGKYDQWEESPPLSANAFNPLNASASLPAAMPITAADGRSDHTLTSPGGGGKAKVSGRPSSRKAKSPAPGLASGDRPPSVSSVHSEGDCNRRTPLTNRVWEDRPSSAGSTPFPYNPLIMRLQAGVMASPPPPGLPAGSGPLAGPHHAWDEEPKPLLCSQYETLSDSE

SEM cells [8] = assay: Inhibition of HDAC6/chymotrypsin-like activity of 20S proteasome in human SEM cells assessed as increase in HSP27 protein expression at 0.1 to 10 uM after 18 hrs by Western blot assay; format: cell-based
How it was run: (§3)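 Cells treated 18 h at indicated concentrations; lysates analysed by western blot for heat shock (Grp94, HSP70, HSP40, HSP27), UPR (BIP, ATF4, ATF6, pJNK) and autophagy (LC3B, p62) proteins.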

KCL-22 [9] = assay: Cytotoxicity against imatinib-resistant human KCL22 cells after 72 hrs by CellTiter-Glo luminescent cell viability assay; format: functional, cell-based; settings: KCL-22, 72 h; how it was run: as §1
[10] = target: T2, Proteasome Macropain subunit MB1 (Homo sapiens, UniProt P28074); assay: Inhibition of chymotrypsin-like activity of 20S proteasome in human SEM cells using Suc-LLVY aminoluciferin as substrate after 2 hrs by proteasome-Glo assay; format: cell-based
T2 sequence (P28074 whole entry): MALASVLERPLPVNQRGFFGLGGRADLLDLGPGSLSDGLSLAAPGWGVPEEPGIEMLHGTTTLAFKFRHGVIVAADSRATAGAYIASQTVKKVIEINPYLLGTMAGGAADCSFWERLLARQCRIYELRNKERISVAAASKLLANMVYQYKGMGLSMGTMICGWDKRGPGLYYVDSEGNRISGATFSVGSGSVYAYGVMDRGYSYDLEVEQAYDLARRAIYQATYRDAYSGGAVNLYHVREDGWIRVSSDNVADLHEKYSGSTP

SEM cells [11] = assay: Reduction of colony forming capacity of human SEM cells at IC50 to 2 times IC50 after 48 hrs; format: functional, cell-based
How it was run: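 SEM cells pretreated in liquid medium (methods: 24 h; legend: 48 h), then plated in semisolid methylcellulose-based medium containing compound or control; colonies counted after 14 days.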

[12] = Cytotoxicity against human RPMI18226 cells after 72 hrs by CellTiter-Glo luminescent cell viability assay; format: functional, cell-based; settings: RPMI18226, 72 h
SEM cells [13] = assay: Cell cycle arrest in human SEM cells assessed as reduction in cell levels at G2/M phase at IC50 to 2 times IC50 after 48 hrs by propidium iodide staining-based FACS analysis; format: functional
[14] = target: T3, Protein deacetylase HDAC6 (Homo sapiens, UniProt Q9UBN7); assay: Inhibition of N-terminal GST-tagged recombinant human HDAC6 expressed in baculovirus infected insect cells using RHKK(Ac)AMC as substrate by fluorescence-based assay
T3 sequence (Q9UBN7 whole entry): T1 sequence (whole entry)

SEM cells [15] = assay: Inhibition of HDAC6/chymotrypsin-like activity of 20S proteasome in human SEM cells assessed as increase in BIP protein expression at 0.1 to 10 uM after 18 hrs by Western blot assay; format: cell-based; how it was run: as §3

## C[C@H](NC(=O)[C@H](CC(=O)NCC(C)(C)C)NC(=O)c1ccc(C(=O)NO)cc1)C(=O)NCc1ccccc1
KCL-22 [1]
  IC50: 3.14 µM
[2]
  inhibition: Active
[3]
  inhibition: inactive
[4]
  inhibition: Active
[5]
  inhibition: Active
[6]
  inhibition: Active
Homo sapiens
  inhibition: Active
[7]
  IC50: 15 µM
SEM cells [8]
  inhibition: Active
KCL-22 [9]
  IC50: 2.58 µM
[10]
  IC50: 0.394 µM
SEM cells [11]
  Activity: Active
[12]
  IC50: 1.75 µM
SEM cells [13]
  Activity: Active
[14]
  IC50: 0.27 µM
SEM cells [15]
  inhibition: Active
